≈ marks a conversion by molar mass, not a printed value. Calls of active or inactive are those of the source. The calls are words filed in the database; no cut-off is given here.
Tests used:
[1] = system: HCT-116; assay: Cytotoxicity against human HCT116 cells at 2 to 50 nM after 24 to 48 hrs in presence of TGF-beta1 by MTT assay; format: cell-based; settings: hct-116, 0.05 µM
How it was run: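 HCT-116 cells exposed to TGF-β1 (10 ng/mL) alone or combined with test agent at 2, 10 or 50 nM for 24, 48 or 72 h. Viability read by MTT (formazan in DMSO, 570 nm).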

[2] = Half life in Sprague-Dawley rat at 20 mg/kg, iv after 4 hrs by LC-MS/MS analysis; format: ADME, organism-based; settings: in vivo
[3] = Induction of ROS accumulation in human CCD-841 cells at 10 uM after 3 hrs by DCFH-DA staining-based fluorescence microscopic analysis; format: cell-based; settings: ccd-841, 3 h
How it was run: (§1)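 HCT-116 or CCD-841 cells treated at 10 μM for 3 h, stained with DCFH-DA, and imaged by fluorescence microscopy for green-fluorescent cells.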

[4] = system: HCT-116; assay: Induction of ROS accumulation in human HCT116 cells at 10 uM after 3 hrs by DCFH-DA staining-based fluorescence microscopic analysis; format: functional, cell-based; how it was run: as §1
[5] = system: U-87 MG; assay: Antiproliferative activity against human U87MG cells after 72 hrs by MTT assay; format: functional, cell-based, U-87MG ATCC
How it was run: (§2)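 Cells grown in RPMI 1640 with 10% FBS in 96-well plates overnight, then exposed to test agents in triplicate for 72 h. MTT (5 mg/mL stock) added for the last 4 h, formazan dissolved in DMSO, absorbance read at 570 nm. Inhibition = (1 − OD treated/OD control) × 100%.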

[6] = Solubility of compound in phosphate buffer at pH 7.4 after 8 hrs by HPLC analysis; format: physicochemical
How it was run: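 Compound was shaken in 50 mM phosphate buffer (pH 7.4) at 20 °C, centrifuged, and the supernatant analysed by HPLC. Conditions were a C18 column, acetonitrile–water 60/40 (v/v) at 1.0 mL/min, with detection at 254 nm. Run in triplicate.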

[7] = system: HCT-116; assay: Antitumor activity against human HCT116 cells xenografted in BALB/c nude mouse assessed as reduction in tumor volume at 2.5 to 5 mg/kg, ip administered daily for 21 consecutive days; format: functional, organism-based
How it was run: (§3)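 Male BALB/c nude mice, 3–5 weeks old, inoculated subcutaneously with 1 × 10^7 HCT-116 cells. At about 75 mm³ tumor volume, randomized (n = 8/group) and dosed intraperitoneally daily. Volume by caliper as d² × D/2. At the end, tumors excised and weighed; inhibition = (Wcontrol − Wtreated)/Wcontrol × 100%.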

[8] = system: HCT-116; assay: Induction of ROS accumulation in human HCT116 cells at 1 to 10 uM up to 3 hrs by DCFH-DA staining-based fluorescence spectrometric analysis; format: functional, cell-based
How it was run: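 HCT-116 and CCD-841 cells treated in triplicate at 1, 5 and 10 μM for 1, 2 and 3 h. Intracellular ROS stained with DCFH-DA and fluorescence read on a microplate reader. Values expressed relative to DMSO control, from three separate experiments.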

[9] = system: HCT-116; assay: Antitumor activity against human HCT116 cells xenografted in BALB/c nude mouse assessed as tumor growth inhibition at 5 mg/kg, ip administered daily for 21 consecutive days relative to control; format: functional; settings: HCT-116, ip, read-out: TGI; how it was run: as §3
[10] = system: Mus musculus; assay: Acute toxicity in ICR mouse assessed as mortality at 50 mg/kg, ip administered for 14 days; format: organism-based; settings: in vivo, 336 h
[11] = Antiproliferative activity against human CCD-841 cells after 72 hrs by MTT assay; format: cell-based; settings: CCD-841, 72 h; how it was run: as §2
[12] = system: HT-29; assay: Antiproliferative activity against human HT-29 cells after 72 hrs by MTT assay; format: functional, cell-based; settings: HT-29, 72 h; how it was run: as §2
[13] = system: HCT-116; assay: Antiproliferative activity against human HCT116 cells after 72 hrs by MTT assay; format: functional, cell-based; settings: HCT-116, 72 h; how it was run: as §2
[14] = Thiol reactivity in DMSO assessed as methyl 2-(3-chloro-2-oxo-1-(3-(3,5,6-trimethylpyrazin-2-yl)acryloyl)piperidin-4-ylthio)acetate formation at 5 mg up to 8 hrs in presence of methyl thioglycolate by 1H NMR analysis
[15] = system: HCT-8; assay: Antiproliferative activity against human HCT8 cells after 72 hrs by MTT assay; format: functional, cell-based; settings: HCT-8, 72 h; how it was run: as §2
[16] = system: Mus musculus; assay: Toxicity in BALB/c nude mouse xenografted with human HCT116 cells assessed as loss of body weight at 4 mg/kg, ip administered thrice a week for 6 consecutive weeks; format: organism-based; settings: in vivo
How it was run: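 Lung metastasis model: HCT-116 cells in serum-free medium injected into tail vein of BALB/c nude mice, then randomized and given vehicle or compound ip (1, 2 or 4 mg/kg) three times a week. Body weight recorded weekly, survival monitored (n = 6); mice sacrificed after 40 days and lungs examined by H&E histology.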

[17] = system: SW-620; assay: Antiproliferative activity against human SW620 cells after 72 hrs by MTT assay; format: functional, cell-based; settings: SW-620, 72 h; how it was run: as §2
[18] = system: K562; assay: Antiproliferative activity against human K562 cells after 72 hrs by MTT assay; format: functional, cell-based; settings: K562, 72 h; how it was run: as §2
[19] = target: T1, Catenin beta-1 (Homo sapiens) (UniProt P35222); assay: Inhibition of TGF-beta1-regulated decrease in cytoplasmic beta-catenin in human HCT116 cells at 50 nM after 48 hrs by Western blot analysis; format: cell-based
T1 sequence (whole entry): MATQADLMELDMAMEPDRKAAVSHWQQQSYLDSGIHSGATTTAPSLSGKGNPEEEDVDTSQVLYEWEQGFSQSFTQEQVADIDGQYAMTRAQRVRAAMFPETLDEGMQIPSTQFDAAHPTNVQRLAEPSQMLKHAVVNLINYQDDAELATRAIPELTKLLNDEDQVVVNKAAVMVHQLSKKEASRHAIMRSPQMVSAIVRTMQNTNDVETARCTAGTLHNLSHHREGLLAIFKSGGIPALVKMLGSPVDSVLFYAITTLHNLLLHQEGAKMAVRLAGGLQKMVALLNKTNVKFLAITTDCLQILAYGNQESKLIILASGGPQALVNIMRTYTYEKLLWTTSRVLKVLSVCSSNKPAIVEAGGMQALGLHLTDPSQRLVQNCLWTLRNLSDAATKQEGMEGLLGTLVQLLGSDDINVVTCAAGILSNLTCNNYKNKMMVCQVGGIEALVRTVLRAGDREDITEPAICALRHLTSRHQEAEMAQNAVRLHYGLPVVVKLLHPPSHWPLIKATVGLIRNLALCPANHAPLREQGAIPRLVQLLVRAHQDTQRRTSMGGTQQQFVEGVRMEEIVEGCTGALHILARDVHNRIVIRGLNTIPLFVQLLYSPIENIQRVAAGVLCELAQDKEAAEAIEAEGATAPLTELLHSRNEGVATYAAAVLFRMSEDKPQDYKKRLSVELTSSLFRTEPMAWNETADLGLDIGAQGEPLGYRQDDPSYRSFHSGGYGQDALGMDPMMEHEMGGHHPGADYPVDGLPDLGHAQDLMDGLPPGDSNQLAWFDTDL
How it was run: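 Cytoplasmic and nuclear β-catenin were measured by Western blot in HCT-116 cells given TGF-β1 (10 ng/mL) for 48 h, with or without compound, against 0.1% DMSO vehicle. Lysates (20 μg/lane) were run on 7.5% gels and transferred to PVDF, with Lamin A among the antibodies used. Blots were read by ECL and densitometry, n = 3 independent experiments.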

Cc1nc(C)c(/C=C/C(=O)N2CCC=C(Cl)C2=O)nc1C
Activity [1]: Non-Toxic
half-life [2]: 2.17 h
Activity [3]: Toxic
Activity [4]: Active
IC50 [5]: 3.43 µM
solubility at 8 h [6]: 74.6 µg/mL (≈ 244 µM)
Activity [7]: Active
Activity [8]: Active
inhibition in vivo at 5 mg/kg [9]: 71.4%
Activity [10]: Non-Toxic
IC50 [11]: 51.6 µM
IC50 [12]: 0.54 µM
IC50 [13]: 0.3 µM
Drug metabolism [14]: Metabolite detected
IC50 [15]: 1.21 µM
Activity [16]: Non-Toxic
IC50 [17]: 0.87 µM
IC50 [18]: 0.25 µM

COc1cc(/C=C/C(=O)N2CCC=CC2=O)cc(OC)c1OC [PIPLARTINE]
Activity [1]: Non-Toxic
half-life [2]: 2.87 h
Activity [3]: Toxic
Activity [4]: Active
IC50 [5]: 17.3 µM
solubility at 8 h [6]: 0.32 µg/mL (≈ 1.01 µM)
inhibition [19]: Active
inhibition in vivo at 5 mg/kg [9]: 60.6%
IC50 [11]: 44.3 µM
IC50 [12]: 2.65 µM
IC50 [13]: 8.13 µM
IC50 [15]: 4.1 µM
Activity [16]: Non-Toxic
IC50 [17]: 4.62 µM
IC50 [18]: 5.05 µM

Reference: ChEMBL document CHEMBL4033788, “Novel Ligustrazine-Based Analogs of Piperlongumine Potently Suppress Proliferation and Metastasis of Colorectal Cancer Cells in Vitro and in Vivo” (J Med Chem, 2018)
